Laboratory results published in ChEMBL document CHEMBL4002615, “Investigation of piperazine benzamides as human β3 adrenergic receptor agonists for the treatment of overactive bladder” (Bioorg Med Chem Lett, 2017).

Experiments:
[1] = molecular target: T1, Beta-3 adrenergic receptor (Homo sapiens, UniProt P13945); assay: Agonist activity at human beta3 adrenergic receptor
Outline: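 Human β3 receptor agonist EC50 given as the mean of at least two experiments.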
Target sequence in this assay (P13945 whole entry): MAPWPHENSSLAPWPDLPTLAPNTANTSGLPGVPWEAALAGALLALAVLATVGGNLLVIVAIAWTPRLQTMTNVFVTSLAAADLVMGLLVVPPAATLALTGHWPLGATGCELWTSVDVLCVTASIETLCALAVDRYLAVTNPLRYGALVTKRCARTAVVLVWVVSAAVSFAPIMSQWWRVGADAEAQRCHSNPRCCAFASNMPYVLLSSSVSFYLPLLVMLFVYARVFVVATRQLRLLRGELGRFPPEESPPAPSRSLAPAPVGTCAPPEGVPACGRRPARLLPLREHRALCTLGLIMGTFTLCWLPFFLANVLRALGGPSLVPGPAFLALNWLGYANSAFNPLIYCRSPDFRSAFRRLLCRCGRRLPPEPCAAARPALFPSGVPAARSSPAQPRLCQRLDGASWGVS

[2] = molecular target: T1, Beta-3 adrenergic receptor; assay: Agonist activity at human beta3 adrenergic receptor relative to R-(-)-isoproterenol
Target sequence in this assay (P13945 whole entry, looked up): as the sequence (P13945 whole entry) above

[3] = molecular target: Beta-1 adrenergic receptor (Homo sapiens, UniProt P08588); assay: Activity at human beta1 adrenergic receptor
Beta-1 adrenergic receptor, sequence (P08588 whole entry): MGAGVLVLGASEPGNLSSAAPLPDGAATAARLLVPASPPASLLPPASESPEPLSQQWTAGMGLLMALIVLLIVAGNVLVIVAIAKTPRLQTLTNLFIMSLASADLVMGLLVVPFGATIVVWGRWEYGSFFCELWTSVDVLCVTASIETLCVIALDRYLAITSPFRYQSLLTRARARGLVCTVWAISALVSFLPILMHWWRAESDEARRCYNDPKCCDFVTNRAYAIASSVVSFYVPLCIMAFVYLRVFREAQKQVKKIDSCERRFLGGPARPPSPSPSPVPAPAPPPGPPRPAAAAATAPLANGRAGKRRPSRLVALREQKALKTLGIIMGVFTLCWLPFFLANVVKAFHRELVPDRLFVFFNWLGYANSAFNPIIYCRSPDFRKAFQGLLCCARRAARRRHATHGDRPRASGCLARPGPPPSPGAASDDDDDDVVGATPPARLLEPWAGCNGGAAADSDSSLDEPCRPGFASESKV

[4] = molecular target: Beta-2 adrenergic receptor (Homo sapiens, UniProt P07550); assay: Activity at human beta2 adrenergic receptor
[5] = molecular target: Sodium channel protein type 5 subunit alpha (Homo sapiens, UniProt Q14524); assay: Inhibition of human Nav1.5 by electrophysiology method
Sodium channel protein type 5 subunit alpha, sequence (Q14524 whole entry): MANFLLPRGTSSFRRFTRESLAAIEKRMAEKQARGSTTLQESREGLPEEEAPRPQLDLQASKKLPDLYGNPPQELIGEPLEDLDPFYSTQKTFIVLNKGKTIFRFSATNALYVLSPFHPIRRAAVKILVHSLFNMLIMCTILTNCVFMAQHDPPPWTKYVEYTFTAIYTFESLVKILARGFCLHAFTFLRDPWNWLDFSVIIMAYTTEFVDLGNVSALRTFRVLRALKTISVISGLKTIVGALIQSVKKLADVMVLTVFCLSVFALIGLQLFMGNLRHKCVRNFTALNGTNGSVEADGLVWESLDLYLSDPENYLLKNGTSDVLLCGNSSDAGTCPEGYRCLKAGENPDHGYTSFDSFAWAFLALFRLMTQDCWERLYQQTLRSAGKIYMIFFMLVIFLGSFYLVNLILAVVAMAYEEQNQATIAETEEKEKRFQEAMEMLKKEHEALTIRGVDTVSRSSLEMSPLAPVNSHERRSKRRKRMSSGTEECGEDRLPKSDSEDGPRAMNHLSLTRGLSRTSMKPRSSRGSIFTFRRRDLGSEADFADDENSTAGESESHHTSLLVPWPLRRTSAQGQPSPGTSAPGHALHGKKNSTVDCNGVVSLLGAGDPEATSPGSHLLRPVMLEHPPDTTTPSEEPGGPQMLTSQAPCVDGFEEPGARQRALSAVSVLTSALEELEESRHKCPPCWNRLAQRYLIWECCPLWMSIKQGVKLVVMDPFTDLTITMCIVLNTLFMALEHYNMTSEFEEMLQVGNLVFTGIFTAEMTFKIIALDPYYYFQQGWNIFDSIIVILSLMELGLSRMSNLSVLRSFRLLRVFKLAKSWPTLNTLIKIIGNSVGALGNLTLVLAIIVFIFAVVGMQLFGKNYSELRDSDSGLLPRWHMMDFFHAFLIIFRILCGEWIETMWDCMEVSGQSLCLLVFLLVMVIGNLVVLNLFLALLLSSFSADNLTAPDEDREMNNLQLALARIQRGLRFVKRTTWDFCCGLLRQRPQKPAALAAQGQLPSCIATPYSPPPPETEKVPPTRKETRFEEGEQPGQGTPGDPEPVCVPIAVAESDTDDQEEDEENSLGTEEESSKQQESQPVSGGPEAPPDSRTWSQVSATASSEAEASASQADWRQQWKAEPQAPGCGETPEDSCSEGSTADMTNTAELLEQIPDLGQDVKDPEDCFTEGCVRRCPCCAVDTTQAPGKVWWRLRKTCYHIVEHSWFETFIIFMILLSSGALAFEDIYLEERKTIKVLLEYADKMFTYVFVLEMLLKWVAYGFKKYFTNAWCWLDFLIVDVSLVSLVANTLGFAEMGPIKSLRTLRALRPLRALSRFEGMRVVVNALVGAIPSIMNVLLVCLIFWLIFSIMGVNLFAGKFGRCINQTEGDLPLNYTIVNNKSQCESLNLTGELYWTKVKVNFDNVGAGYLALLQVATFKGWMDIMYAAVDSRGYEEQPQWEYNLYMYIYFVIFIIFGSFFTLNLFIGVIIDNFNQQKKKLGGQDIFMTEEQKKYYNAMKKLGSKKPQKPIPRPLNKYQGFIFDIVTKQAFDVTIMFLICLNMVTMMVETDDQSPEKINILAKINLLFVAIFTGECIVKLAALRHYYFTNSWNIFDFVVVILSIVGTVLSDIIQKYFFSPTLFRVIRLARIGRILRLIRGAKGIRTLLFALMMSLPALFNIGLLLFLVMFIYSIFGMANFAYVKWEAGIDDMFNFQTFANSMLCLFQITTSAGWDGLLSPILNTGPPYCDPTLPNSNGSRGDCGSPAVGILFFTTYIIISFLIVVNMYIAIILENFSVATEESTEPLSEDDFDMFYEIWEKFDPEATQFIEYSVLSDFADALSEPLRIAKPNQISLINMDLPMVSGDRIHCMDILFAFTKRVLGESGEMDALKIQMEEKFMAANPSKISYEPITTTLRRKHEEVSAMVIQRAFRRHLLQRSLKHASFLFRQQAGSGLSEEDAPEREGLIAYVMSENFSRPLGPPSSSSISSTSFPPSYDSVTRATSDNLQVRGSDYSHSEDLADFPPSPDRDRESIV

[6] = molecular target: Sodium-dependent serotonin transporter (Homo sapiens, UniProt P31645); assay: Inhibition of SERT (unknown origin)
Sodium-dependent serotonin transporter, sequence (P31645 whole entry): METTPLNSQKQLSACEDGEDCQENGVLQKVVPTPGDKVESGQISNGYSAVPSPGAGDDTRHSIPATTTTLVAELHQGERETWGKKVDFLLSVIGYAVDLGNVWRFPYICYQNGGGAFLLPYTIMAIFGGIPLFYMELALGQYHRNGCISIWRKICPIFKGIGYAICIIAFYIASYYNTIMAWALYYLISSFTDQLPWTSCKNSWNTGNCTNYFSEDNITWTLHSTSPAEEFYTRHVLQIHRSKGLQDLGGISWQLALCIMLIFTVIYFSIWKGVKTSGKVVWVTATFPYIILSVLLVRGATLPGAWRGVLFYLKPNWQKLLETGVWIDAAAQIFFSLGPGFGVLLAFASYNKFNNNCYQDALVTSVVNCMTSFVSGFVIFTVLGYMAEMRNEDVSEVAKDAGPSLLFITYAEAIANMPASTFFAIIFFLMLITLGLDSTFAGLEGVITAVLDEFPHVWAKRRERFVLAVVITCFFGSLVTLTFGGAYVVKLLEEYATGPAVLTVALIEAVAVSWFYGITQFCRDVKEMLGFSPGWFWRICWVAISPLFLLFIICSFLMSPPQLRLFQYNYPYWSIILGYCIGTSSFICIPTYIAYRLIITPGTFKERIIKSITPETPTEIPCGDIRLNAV

[7] = Induction of phospholipidosis in human HepG2 cells; format: cell-based; details: read-out: A50
[8] = molecular target: Sodium-dependent noradrenaline transporter (Homo sapiens, UniProt P23975); assay: Inhibition of NET (unknown origin) expressed in HEK293 cells assessed as reduction in norepinephrine reuptake; format: cell-based
[9] = molecular target: Voltage-gated inwardly rectifying potassium channel KCNH2 (Homo sapiens, UniProt Q12809); assay: Inhibition of human ERG
Voltage-gated inwardly rectifying potassium channel KCNH2, sequence (Q12809 whole entry): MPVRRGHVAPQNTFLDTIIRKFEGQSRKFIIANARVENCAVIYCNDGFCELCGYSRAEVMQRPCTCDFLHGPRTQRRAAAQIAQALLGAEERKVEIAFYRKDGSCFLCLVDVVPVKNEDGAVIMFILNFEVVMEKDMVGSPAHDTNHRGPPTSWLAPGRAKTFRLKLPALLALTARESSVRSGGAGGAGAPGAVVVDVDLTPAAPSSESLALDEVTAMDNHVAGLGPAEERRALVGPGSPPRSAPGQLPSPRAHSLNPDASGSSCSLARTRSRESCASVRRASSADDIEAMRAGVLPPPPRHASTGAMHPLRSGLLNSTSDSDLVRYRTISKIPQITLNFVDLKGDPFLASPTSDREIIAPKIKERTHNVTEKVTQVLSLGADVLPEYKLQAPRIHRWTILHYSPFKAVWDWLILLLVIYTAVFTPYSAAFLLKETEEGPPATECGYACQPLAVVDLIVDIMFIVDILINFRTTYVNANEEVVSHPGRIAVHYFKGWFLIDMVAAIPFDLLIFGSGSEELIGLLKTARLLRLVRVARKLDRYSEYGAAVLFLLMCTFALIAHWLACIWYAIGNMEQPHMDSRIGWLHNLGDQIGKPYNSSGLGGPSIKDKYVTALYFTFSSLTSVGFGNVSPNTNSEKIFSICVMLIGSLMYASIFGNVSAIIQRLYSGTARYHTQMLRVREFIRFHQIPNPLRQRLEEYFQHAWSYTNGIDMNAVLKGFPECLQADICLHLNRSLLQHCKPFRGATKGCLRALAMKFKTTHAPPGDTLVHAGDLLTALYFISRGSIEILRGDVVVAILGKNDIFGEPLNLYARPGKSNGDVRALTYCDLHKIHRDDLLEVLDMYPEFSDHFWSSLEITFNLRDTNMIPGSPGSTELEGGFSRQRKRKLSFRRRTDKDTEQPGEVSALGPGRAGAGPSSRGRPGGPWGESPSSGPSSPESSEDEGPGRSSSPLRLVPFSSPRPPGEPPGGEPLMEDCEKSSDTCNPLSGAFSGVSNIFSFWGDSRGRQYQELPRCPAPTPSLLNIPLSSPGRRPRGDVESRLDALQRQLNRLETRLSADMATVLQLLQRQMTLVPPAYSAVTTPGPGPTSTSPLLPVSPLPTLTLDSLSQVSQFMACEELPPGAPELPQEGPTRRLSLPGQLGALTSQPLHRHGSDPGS

[10] = Volume of distribution in rat at 1 mg/kg, iv or 2 mg/kg, po; format: ADME, organism-based; details: in vivo
[11] = Plasma clearance in rat at 1 mg/kg, iv or 2 mg/kg, po; format: ADME, organism-based
[12] = Half life in rat at 1 mg/kg, iv or 2 mg/kg, po; format: ADME, organism-based; details: in vivo
[13] = test system: Rattus norvegicus; assay: Total dose normalized AUC in rat 2 mg/kg, po; format: ADME, organism-based; details: in vivo
[14] = Oral bioavailability in rat 2 mg/kg; format: ADME, organism-based; details: in vivo
[15] = Plasma clearance in rat at 0.5 mg/kg, iv administered as cassette dose or 2 mg/kg, po; format: ADME, organism-based
[16] = Volume of distribution in rat at 0.5 mg/kg, iv administered as cassette dose or 2 mg/kg, po; format: ADME, organism-based; details: in vivo
[17] = Half life in rat at 0.5 mg/kg, iv administered as cassette dose or 2 mg/kg, po; format: ADME, organism-based; details: in vivo

Compound: Cc1nnc(-c2cccc(CN3CCN(C(=O)c4ccc(C[C@@H]5CC[C@H]([C@H](O)c6ccccc6)N5)cc4)CC3)n2)o1
- EC50 [1]: 0.0025 µM
- Emax [2]: 109%
- IC50 [3]: > 20 µM
- IC50 [4]: > 20 µM
- IC50 [5]: > 30 µM
- IC50 [6]: > 10 µM
- AC50 [7]: 68 µM
- EC50 [8]: 0.254 µM

Compound: O=C(c1ccc(C[C@@H]2CC[C@H]([C@H](O)c3ccccc3)N2)cc1)N1CCN(Cc2nnn(CC3CC3)n2)CC1
- EC50 [1]: 0.0052 µM
- Emax [2]: 99%
- IC50 [3]: > 20 µM
- IC50 [4]: > 20 µM
- IC50 [9]: 39.4 µM
- IC50 [5]: > 30 µM
- IC50 [6]: > 10 µM
- AC50 [7]: 70 µM
- EC50 [8]: 1.39 µM

Compound: CCn1nnc(CN2CCN(C(=O)c3ccc(C[C@@H]4CC[C@H]([C@H](O)c5ccccc5)N4)cc3)CC2)n1
- EC50 [1]: 0.0051 µM
- Emax [2]: 91%
- IC50 [3]: > 20 µM
- IC50 [4]: > 20 µM
- IC50 [9]: > 60 µM
- IC50 [5]: > 30 µM
- IC50 [6]: > 10 µM
- EC50 [8]: 1.52 µM

Compound: O=C(c1ccc(C[C@@H]2CC[C@H]([C@H](O)c3ccccc3)N2)cc1)N1CCN(Cc2ncn(CC(F)(F)F)n2)CC1
- EC50 [1]: 0.0016 µM
- Emax [2]: 113%
- IC50 [3]: > 20 µM
- IC50 [4]: > 20 µM
- IC50 [9]: > 60 µM
- IC50 [5]: > 30 µM
- IC50 [6]: > 10 µM
- EC50 [8]: 0.065 µM
- Vd [10]: 38 L/kg
- clearance [11]: 6.3 L/h/kg
- half-life [12]: 5.4 h
- AUC/dose [13]: 0.3 µM·h/mg/kg
- bioavailability [14]: < 1%

Compound: Cc1noc(-c2cccc(CN3CCN(C(=O)c4ccc(C[C@@H]5CC[C@H]([C@H](O)c6ccccc6)N5)cc4)CC3)n2)n1
- EC50 [1]: 0.00032 µM
- Emax [2]: 99%
- IC50 [3]: > 20 µM
- IC50 [4]: > 20 µM
- IC50 [9]: > 60 µM
- IC50 [5]: > 30 µM
- IC50 [6]: 8.79 µM
- EC50 [8]: 0.251 µM
- clearance [15]: 10.9 L/h/kg
- Vd [16]: 19 L/kg
- half-life [17]: 1.8 h
